High-throughput results deposited in PubChem BioAssay by several laboratories.
KLK5 inh = human KLK5 protease inhibitors, primary screen, biochemical, 1536-well; recombinant hK5, fluorogenic AMC substrate cleavage; inhibition, % at 5 µM; 0.59% of 210,000 active; AID 873, 2007;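 active = inhibition of 40% or more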;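 also: 0% = enzyme controls without compound and 100% = no-enzyme blanks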
FXIa inh 1536 = human FXIa protease inhibitors, primary screen, biochemical, 1536-well | Coagulation factor XI (Homo sapiens), P03951 | purified FXIa, Boc-Glu-Ala-Arg-AMC fluorogenic substrate | inhibition, % at 5 µM | 0.14% of 220,000 active;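 active = inhibition of at least 40%; inactive = inhibition below 40%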;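 also: fluorescence of freed AMC excited at 355 nm; 0% = enzyme without compound and 100% = no enzyme blank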
m-calpain inh = inhibitors of pig calpain II, primary screen, biochemical, fluorogenic peptide substrate, 1536-well. purified calpain II, 30 min. inhibition, % at 16 µM. 0.37% of 220,000 active. AID 1236, 2008;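 active = inhibition above about 50%, limit read from the data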
FXIIa inh = human FXIIa protease inhibitors, primary screen, biochemical, 1536-well; Coagulation factor XII (Homo sapiens), P00748; purified FXIIa, Boc-QGR-AMC fluorogenic substrate, 2 h; inhibition, % at 5 µM; 0.3% of 220,000 active; in the data active = inhibition above about 40%;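 also: 0% = enzyme with no compound and 100% = blank without enzyme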
Target sequence (P00748 20-372 limits assumed): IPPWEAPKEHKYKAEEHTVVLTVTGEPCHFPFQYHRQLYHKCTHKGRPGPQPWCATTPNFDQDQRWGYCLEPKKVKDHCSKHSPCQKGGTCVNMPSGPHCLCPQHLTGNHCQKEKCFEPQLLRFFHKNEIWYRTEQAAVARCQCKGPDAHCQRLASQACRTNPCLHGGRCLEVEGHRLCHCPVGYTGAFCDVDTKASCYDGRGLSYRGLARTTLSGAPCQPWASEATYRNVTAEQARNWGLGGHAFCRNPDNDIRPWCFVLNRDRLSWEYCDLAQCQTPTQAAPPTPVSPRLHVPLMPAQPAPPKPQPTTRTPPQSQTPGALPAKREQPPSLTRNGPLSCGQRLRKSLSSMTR
Target sequence (P00748 373-615 limits assumed): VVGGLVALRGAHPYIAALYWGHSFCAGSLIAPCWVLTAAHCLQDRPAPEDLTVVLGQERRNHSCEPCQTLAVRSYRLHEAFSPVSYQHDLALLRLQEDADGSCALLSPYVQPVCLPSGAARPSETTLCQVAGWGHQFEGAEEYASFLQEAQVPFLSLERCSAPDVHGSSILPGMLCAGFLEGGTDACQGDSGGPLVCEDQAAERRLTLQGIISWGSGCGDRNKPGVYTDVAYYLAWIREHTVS
Thrombin inh = human alpha-thrombin inhibitors, primary screen, counter-screen for coagulation protease inhibitor project, biochemical, 1536-well, fluorogenic AMC substrate. Prothrombin (Homo sapiens), P00734. inhibition, % at 5 µM. 0.26% of 220,000 active. Boc-VPR-AMC fluorogenic substrate cleavage;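 active = inhibition at or above 40%; inactive = inhibition below 40%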;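 also: 0% = enzyme with no compound and 100% = wells without enzyme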
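System – human alpha-thrombin protein · Reagent – Boc-VPR-AMC substrate, 15 µM final · Compound – 5 µM single dose in 0.2% DMSO · Schedule – reaction at room temperature · Technique – AMC fluorescence at 355 nm excitation and 460 nm emission · Read-out basis – % inhibition relative to enzyme controls and enzyme-free blanks · Control set – no-compound enzyme wells and no-enzyme blanks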
* hit, by the source's call; i = inactive; nt = no result given. In the library only some 1.4% were active in any assay of this set; here they are far more common.

SMILES	KLK5 inh	FXIa inh 1536	m-calpain inh	FXIIa inh	Thrombin inh
CCCN(CCC)C(=S)NC(=O)c1ccc(-c2ccccc2)cc1	-76.8	2.7	50.3*	3.9	-1.0
CCNc1ccc(C(=O)OC(C(=O)NC(N)=O)C(C)C)cc1[N+](=O)[O-] (stereo unspecified)	54.0*	32.5	21.0	36.2	8.2
COc1cccc(CNC(=O)C(=O)NCC(c2ccco2)N2CCOCC2)c1 (stereo unspecified)	-10.5	0.9	-11.7	7.2	-14.3
CN(C)c1ccc(/C=N/NC(=O)CCCCCNC(=O)c2ccccc2)cc1	79.9*	7.0	-74.4	20.7	14.6
COc1ccc(-c2cc(C(=O)c3c(N)n(C)c(=O)n(C)c3=O)c3ccccc3n2)cc1OC	20.2	39.1	18.4	42.0*	9.9
CCCCOc1ccc(CONS(=O)(=O)c2ccc(NC(C)=O)cc2)cc1Cl	2.6	-7.0	50.1*	-7.8	-5.6
COC(=O)/C=C1\N/C(=N\c2nc(C)cc(C)n2)N(c2ccc(C)c(C)c2)C1=O	-8.8	8.4	10.9	16.4	-6.1
CCCCCOc1ccc(C(=O)NC(C(=O)O)C(C)C)cc1 (stereo unspecified)	41.0*	11.2	9.9	-0.6	8.9
CC(=O)N1CCN(c2cc(N3CCc4ccccc4C3)c(F)cc2[N+](=O)[O-])CC1	2.5	5.7	-55.9	5.6	5.6
O=C(Cc1nnc(NC(=O)c2ccccc2)s1)N/N=C/c1ccco1	5.6	3.1	2.3	5.8	-12.0
O=S(NC1CCCCC1)C12CC3CC(CC(C3)C1)C2 (stereo unspecified)	-13.2	42.3*	27.6	62.4*	2.8
Cc1cc(NC(=O)c2cccc(Oc3ccccc3)c2)n[nH]1	-2.2	-2.9	-17.8	4.6	-3.8
Cc1ccc(S(=O)(=O)N2CCN(CC(=O)N/N=C\c3ccccn3)CC2)cc1	2.5	-4.5	13.4	9.2	20.4
CCOc1ccc(NC(=O)C(C)O)c(NS(=O)(=O)c2ccc(CCNC(C)=O)cc2)c1 (stereo unspecified)	79.1*	3.1	5.7	-1.1	104.0*
Cc1ccc(-n2nnnc2-c2ccccc2)cc1	-4.7	-1.7	40.1	-4.2	-17.8
CCCCC(=O)Nc1ccccc1Oc1ccccc1	-8.1	-5.5	18.9	7.3	-6.4
O=C(c1cccc(COc2ccc(Cl)cc2Cl)c1)N1CCN(c2ccccn2)CC1	-6.0	-6.2	69.7*	-2.2	-6.5
CCOc1ccc(N(CC(=O)Nc2cccc(F)c2)S(=O)(=O)c2c(C)noc2C)cc1	41.9*	11.4	15.9	44.9*	23.2
CCn1c2c(c(=N)c3c1CCC3)CCCC2	-0.7	1.4	3.6	6.3	-5.0
CCOC(=O)c1ccc(NC(=O)Nc2ncccc2C)cc1	-1.6	-2.9	51.1*	4.7	-3.1
C=CCNC(=S)NNC(=O)c1ccc(=O)n(Cc2ccc(Cl)cc2Cl)c1	-4.2	-4.9	29.0	1.3	-6.3
CO/N=C/c1ccc(Sc2ccccc2N)c([N+](=O)[O-])c1	-2.7	-2.5	61.6*	44.5*	-6.5
O=C(NC(=O)c1cnccc1C(F)(F)F)Nc1ccccc1	6.3	7.3	-1.7	1.6	-2.8
COc1ccc(S(=O)(=O)NC(CCSC)C(=O)NC2CCCCC2)cc1 (stereo unspecified)	41.3*	27.1	35.3	33.6	23.2
Cc1ccc(S(=O)(=O)NCC(=O)NCC(=O)OCC(=O)N2CC(=O)Nc3ccccc32)cc1C	-8.0	-3.3	6.4	8.2	2.3
SMILES	KLK5 inh	FXIa inh 1536	m-calpain inh	FXIIa inh	Thrombin inh
Oc1ccc(Cc2ccc(Cl)cc2)c(O)c1	-2.1	-0.5	8.0	5.0	-5.8
CCOC(=O)/C(=N\Nc1cccc(C(F)(F)F)c1)N(CCOC)CCOC	2.1	1.5	-1.7	16.5	10.4
COc1cccc(C(=O)N(c2ccc(C)cc2)C2C=CS(=O)(=O)C2)c1 (stereo unspecified)	2.1	-1.7	2.6	10.8	14.4
COc1ccc(NC(=S)N(CCCN2CCOCC2)Cc2cn(C)c3ccccc23)cc1	-11.6	4.0	54.1*	9.1	-0.1
CCOC(=O)C(NC(=O)c1ccccc1Cl)(Nc1ccc(C)c(C)c1)C(F)(F)F (stereo unspecified)	-23.8	4.0	8.0	8.3	-3.8
CC(=O)OCC1=C(C(=O)O)N2C(=O)C(NC(=O)c3ccc(COc4cccc(Cl)c4Cl)o3)C2SC1 (stereo unspecified)	-6.9	-7.9	-64.5	5.1	-23.0
CN(C)c1nnnn1-c1ccc(Oc2ncc(C(F)(F)F)cc2Cl)cc1	-5.2	-8.3	44.9	2.4	-16.1
COc1ccc(N2C(=O)[C@@H]3[C@H](C2=O)[C@H]2c4ccccc4C=CN2[C@@H]3C(=O)Nc2ccccc2)cc1	0.9	14.4	-62.3	45.0*	61.4*
CC1=C(C(=O)NCc2ccc(Cl)cc2)C2(CCC(C)CC2)OC1=O (stereo unspecified)	-1.1	-3.7	-5.0	10.0	-0.1
Nn1c(C2CCCCC2)nc2ccccc2c1=O	39.2	58.4*	1.5	61.5*	22.9
Cc1nc2cc(C(=O)NCc3cccnc3)ccc2n1-c1ccc(F)cc1F	-2.4	-1.5	-18.6	7.2	-10.9
COC(=O)c1c(NC(=O)c2c(-c3ccccc3Cl)noc2C)sc2c1CCC2	-23.8	-12.7	-117.2	41.4*	2.2
COc1cccc(NC(=O)C(c2ccccc2)N2CCNC(=O)C2)c1 (stereo unspecified)	-2.5	3.6	33.9	8.6	-4.7
COc1ccc(N(CC(=O)NCc2ccc(Cl)cc2)S(=O)(=O)c2ccccc2[N+](=O)[O-])c(OC)c1	22.7	102.2*	-11.8	37.1	15.9
C1=C(c2ccccc2)CCN(c2nc3ccccc3n3cnnc23)C1	40.6*	-1.2	-17.9	3.7	-6.0
Cc1nc2ccccc2c(=O)n1NC(=O)c1cc(Br)ccc1Cl	43.1*	47.1*	9.0	22.0	51.2*
Cc1cc(C)cc(C(=O)Nc2ccc(NC(=O)Cc3ccccc3)cc2)c1	23.2	2.1	-0.2	7.9	0.8
CC(C)CNC(=O)Nc1ccc(F)c(Cl)c1	14.4	52.3*	26.4	29.8	26.4
O=C(Nc1ccccc1)C1=C[C@H](c2ccc3c(c2)OCO3)C[C@H](OCc2ccc(CO)cc2)O1	6.8	9.4	17.4	11.9	0.2
O=C(c1cnn(C(=O)c2ccc(O)cc2)c1)c1ccccc1O	41.9*	2.2	-27.0	17.6	12.2
O=C(NCc1ccccc1Cl)c1cccc(C(F)(F)F)c1	40.6*	-2.2	32.5	13.5	39.9
CCOC(=O)N1CCN(C(=O)CSCC(=O)Nc2nc(-c3ccc(Cl)s3)cs2)CC1	-5.4	8.2	-8.4	15.3	50.4*
O=C1CC(C(=O)Nc2ccc(Cl)cc2)n2ncnc2N1 (stereo unspecified)	-7.3	-2.4	74.2*	2.3	-11.3
Cc1ccc(C(=O)NNC(=O)c2ccc3ncccc3c2)cc1	-12.9	-6.8	51.8*	-0.6	-4.0
COCCN(C(=O)C1CC1)c1nnc(-c2ccc(C)cc2)s1	-3.6	33.6	13.9	64.5*	0.6
O=C(Oc1ccc2c3c(c(=O)oc2c1)CCC3)c1ccco1	-10.4	32.8	i	71.3*	24.3
CCC(=O)N1CCc2cc(S(=O)(=O)N3CCc4ccccc4C3)ccc21	-11.8	-6.8	54.4*	-0.9	-6.9
COc1ccccc1C1C(C(N)=O)=C(C)Nc2nc(-c3ccccc3Cl)nn21 (stereo unspecified)	-8.9	1.8	7.4	14.5	-2.2
CCOc1ccc(NS(=O)(=O)c2ccc(C)c(C(=O)NCCCn3ccnc3)c2)cc1	-2.9	1.9	-52.2	10.6	-10.8
